Measured values taken from ChEMBL document CHEMBL1926550, “Synthesis and antibacterial activity of naphthyridone derivatives containing mono/difluoro-methyloxime pyrrolidine scaffolds” (2012).
Converted amounts (≈) assume the structure as drawn.

system: Staphylococcus aureus; experiment: Antibacterial activity against methicillin-resistant Staphylococcus aureus 10-2 after 18 hrs by two fold serial dilution method; format: functional; settings: 10-2, 18 h
How it was run: (§1)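 Agar two-fold serial dilution in melted Mueller-Hinton agar, 128 to 0.008 μg/mL. Plates inoculated with 10⁴ cfu, incubated 35 °C for 18 h. MIC taken as lowest concentration giving no visible growth on the plate.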

Row | SMILES | MIC [µg/mL]
1 | CC1(CN)CN(c2nc3c(cc2F)c(=O)c(C(=O)O)cn3C2CC2)C/C1=N\OCF (racemic) | 0.25 (≈ 0.593 µM)

system: Staphylococcus aureus; experiment: Antibacterial activity against methicillin-sensitive Staphylococcus aureus 10-3 after 18 hrs by two fold serial dilution method; format: functional; settings: 10-3, 18 h
How it was run: (§2)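 Agar two-fold serial dilution in melted Mueller-Hinton agar, final concentrations 128 down to 0.008 μg/mL. Plates inoculated with 10⁴ cfu and incubated at 35 °C for 18 h. MIC taken as the lowest concentration giving no visible growth on the plate.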

Row | SMILES | MIC [µg/mL]
2 | CC1(CN)CN(c2nc3c(cc2F)c(=O)c(C(=O)O)cn3C2CC2)C/C1=N\OCF (racemic) | 0.25 (≈ 0.593 µM)

system: Staphylococcus aureus; experiment: Ratio of moxifloxacin MIC to compound MIC for methicillin-resistant Staphylococcus aureus 10-2; format: functional; settings: not given

Row | SMILES | Ratio
3 | CC1(CN)CN(c2nc3c(cc2F)c(=O)c(C(=O)O)cn3C2CC2)C/C1=N\OCF (racemic) | 32

system: Pseudomonas aeruginosa; experiment: Antibacterial activity against Pseudomonas aeruginosa 10-3 after 18 hrs by two fold serial dilution method; format: functional; settings: 10-3, 18 h; how it was run: as §2

Row | SMILES | MIC [µg/mL]
4 | CC1(CN)CN(c2nc3c(cc2F)c(=O)c(C(=O)O)cn3C2CC2)C/C1=N\OCF (racemic) | 4 (≈ 9.49 µM)

system: Enterococcus faecalis; experiment: Antibacterial activity against Enterococcus faecalis 09-2 after 18 hrs by two fold serial dilution method; format: functional; settings: 09-2, 18 h; how it was run: as §2

Row | SMILES | MIC [µg/mL]
5 | CC1(CN)CN(c2nc3c(cc2F)c(=O)c(C(=O)O)cn3C2CC2)C/C1=N\OCF (racemic) | 1 (≈ 2.37 µM)

system: Staphylococcus aureus; experiment: Antibacterial activity against methicillin-resistant Staphylococcus aureus 10-1 after 18 hrs by two fold serial dilution method; format: functional; settings: 10-1, 18 h; how it was run: as §1

Row | SMILES | MIC [µg/mL]
6 | CC1(CN)CN(c2nc3c(cc2F)c(=O)c(C(=O)O)cn3C2CC2)C/C1=N\OCF (racemic) | 4 (≈ 9.49 µM)

system: Enterococcus faecium; experiment: Antibacterial activity against Enterococcus faecium 09-2 after 18 hrs by two fold serial dilution method; format: functional; settings: 09-2, 18 h; how it was run: as §2

Row | SMILES | MIC [µg/mL]
7 | CC1(CN)CN(c2nc3c(cc2F)c(=O)c(C(=O)O)cn3C2CC2)C/C1=N\OCF (racemic) | 16 (≈ 38 µM)

system: Enterococcus faecalis; experiment: Ratio of moxifloxacin MIC to compound MIC for Enterococcus faecalis 09-2; format: functional; settings: not given

Row | SMILES | Ratio
8 | CC1(CN)CN(c2nc3c(cc2F)c(=O)c(C(=O)O)cn3C2CC2)C/C1=N\OCF (racemic) | 16

system: Staphylococcus aureus; experiment: Antibacterial activity against methicillin-sensitive Staphylococcus aureus 10-1 after 18 hrs by two fold serial dilution method; format: functional; settings: 10-1, 18 h; how it was run: as §2

Row | SMILES | MIC [µg/mL]
9 | CC1(CN)CN(c2nc3c(cc2F)c(=O)c(C(=O)O)cn3C2CC2)C/C1=N\OCF (racemic) | 0.06 (≈ 0.142 µM)

system: Staphylococcus aureus; experiment: Ratio of gemifloxacin MIC to compound MIC for methicillin-resistant Staphylococcus aureus 10-2; format: functional; settings: not given

Row | SMILES | Ratio
10 | CC1(CN)CN(c2nc3c(cc2F)c(=O)c(C(=O)O)cn3C2CC2)C/C1=N\OCF (racemic) | 2

system: Enterococcus faecium; experiment: Antibacterial activity against Enterococcus faecium 09-3 after 18 hrs by two fold serial dilution method; format: functional; settings: 09-3, 18 h; how it was run: as §2

Row | SMILES | MIC [µg/mL]
11 | CC1(CN)CN(c2nc3c(cc2F)c(=O)c(C(=O)O)cn3C2CC2)C/C1=N\OCF (racemic) | 8 (≈ 19 µM)

system: Staphylococcus epidermidis; experiment: Antibacterial activity against methicillin-resistant Staphylococcus epidermidis 10-2 after 18 hrs by two fold serial dilution method; format: functional; settings: 10-2, 18 h; how it was run: as §1

Row | SMILES | MIC [µg/mL]
12 | CC1(CN)CN(c2nc3c(cc2F)c(=O)c(C(=O)O)cn3C2CC2)C/C1=N\OCF (racemic) | 0.5 (≈ 1.19 µM)

system: Escherichia coli; experiment: Antibacterial activity against Escherichia coli ATCC 25922 after 18 hrs by two fold serial dilution method; format: functional; settings: ATCC 25922, 18 h; how it was run: as §2

Row | SMILES | MIC [µg/mL]
13 | CC1(CN)CN(c2nc3c(cc2F)c(=O)c(C(=O)O)cn3C2CC2)C/C1=N\OCF (racemic) | 0.008 (≈ 0.019 µM)

system: Staphylococcus aureus; experiment: Antibacterial activity against Staphylococcus aureus ATCC 25923 after 18 hrs by two fold serial dilution method; format: functional; settings: ATCC 25923, 18 h; how it was run: as §2

Row | SMILES | MIC [µg/mL]
14 | CC1(CN)CN(c2nc3c(cc2F)c(=O)c(C(=O)O)cn3C2CC2)C/C1=N\OCF (racemic) | 0.008 (≈ 0.019 µM)

system: Enterococcus faecalis; experiment: Ratio of gemifloxacin MIC to compound MIC for Enterococcus faecalis 09-2; format: functional; settings: not given

Row | SMILES | Ratio
15 | CC1(CN)CN(c2nc3c(cc2F)c(=O)c(C(=O)O)cn3C2CC2)C/C1=N\OCF (racemic) | 4

system: Staphylococcus aureus; experiment: Antibacterial activity against methicillin-sensitive Staphylococcus aureus 10-6 after 18 hrs by two fold serial dilution method; format: functional; settings: 10-6, 18 h; how it was run: as §2

Row | SMILES | MIC [µg/mL]
16 | CC1(CN)CN(c2nc3c(cc2F)c(=O)c(C(=O)O)cn3C2CC2)C/C1=N\OCF (racemic) | 0.125 (≈ 0.297 µM)

system: Escherichia coli; experiment: Antibacterial activity against Escherichia coli 09-3 after 18 hrs by two fold serial dilution method; format: functional; settings: 09-3, 18 h; how it was run: as §2

Row | SMILES | MIC [µg/mL]
17 | CC1(CN)CN(c2nc3c(cc2F)c(=O)c(C(=O)O)cn3C2CC2)C/C1=N\OCF (racemic) | 32 (≈ 75.9 µM)

system: Staphylococcus aureus; experiment: Antibacterial activity against methicillin-sensitive Staphylococcus aureus 10-4 after 18 hrs by two fold serial dilution method; format: functional; settings: 10-4, 18 h; how it was run: as §2

Row | SMILES | MIC [µg/mL]
18 | CC1(CN)CN(c2nc3c(cc2F)c(=O)c(C(=O)O)cn3C2CC2)C/C1=N\OCF (racemic) | 0.06 (≈ 0.142 µM)

system: Staphylococcus aureus; experiment: Antibacterial activity against methicillin-resistant Staphylococcus aureus 10-4 after 18 hrs by two fold serial dilution method; format: functional; settings: 10-4, 18 h; how it was run: as §1

Row | SMILES | MIC [µg/mL]
19 | CC1(CN)CN(c2nc3c(cc2F)c(=O)c(C(=O)O)cn3C2CC2)C/C1=N\OCF (racemic) | 4 (≈ 9.49 µM)

system: Staphylococcus epidermidis; experiment: Antibacterial activity against methicillin-sensitive Staphylococcus epidermidis 10-1 after 18 hrs by two fold serial dilution method; format: functional; settings: 10-1, 18 h; how it was run: as §2

Row | SMILES | MIC [µg/mL]
20 | CC1(CN)CN(c2nc3c(cc2F)c(=O)c(C(=O)O)cn3C2CC2)C/C1=N\OCF (racemic) | 8 (≈ 19 µM)

system: Klebsiella pneumoniae; experiment: Antibacterial activity against Klebsiella pneumoniae 10-1 after 18 hrs by two fold serial dilution method; format: functional; settings: 10-1, 18 h; how it was run: as §2

Row | SMILES | MIC [µg/mL]
21 | CC1(CN)CN(c2nc3c(cc2F)c(=O)c(C(=O)O)cn3C2CC2)C/C1=N\OCF (racemic) | 0.015 (≈ 0.0356 µM)

system: Escherichia coli; experiment: Antibacterial activity against Escherichia coli 09-1 after 18 hrs by two fold serial dilution method; format: functional; settings: 09-1, 18 h; how it was run: as §2

Row | SMILES | MIC [µg/mL]
22 | CC1(CN)CN(c2nc3c(cc2F)c(=O)c(C(=O)O)cn3C2CC2)C/C1=N\OCF (racemic) | 64 (≈ 152 µM)
